What is called IC50 is the midpoint of a concentration-inhibition curve. The term EC50 denotes the midpoint of the concentration-response curve. A low value points to an effect from little substance.

The structures appear in SMILES notation. ≈ marks a conversion by molar mass, not a printed value.

Data set [1] is described as follows: Therapeutic index, ratio of IC50 for human H9 cells to EC50 for HIV1 3B. The data set is classed as cell-based. The note with it: for selectivity ratio: H9 cells (cytotoxicity IC50) and HIV-1 3B (antiviral EC50). In short, it runs like this: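 TI calculated as IC50 (Coulter counts of mock-infected cells after 4 days) divided by EC50 (day-4 supernatant p24 ELISA of infected cells). Both were read from the same 4-day plates.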

The subject of another data set is H9 cells (Homo sapiens). The data set is described as follows: Cytotoxicity against human H9 cells after 4 days.
In data set [2] the test system is Human immunodeficiency virus 1. Kind of data set: Inhibition of HIV-1 replication in acutely infected human H9 cells after 4 days. Particulars: H9, 96 h; call rule not given here.
The subject of data set [3] is Human immunodeficiency virus 1. Kind of data set: Antiviral activity against HIV1 in human H9 cells after 4 days. The note with it: h9, 96 h.
Setting [4] is: Homo sapiens, H9, 96 h, read-out: IC50.

As for `CC1(C)CC[C@]2(C(=O)O)CC[C@]3(C)C(=CC[C@@H]4[C@@]5(C)CC[C@H](OC(=O)CC(C)(C)C(=O)O)C(C)(C)[C@@H]5CC[C@]43C)[C@@H]2C1`, in data set [1], the selectivity ratio amounted to 22400. The IC50 in the data set on H9 cells (Homo sapiens) (setting [4]) is 11.2 µg/mL (≈ 19.2 µM).

On to `CC(C)(CC(=O)O)CC(=O)O[C@H]1CC[C@]2(C)[C@H]3CC=C4[C@@H]5CC(C)(C)CC[C@]5(C(=O)O)CC[C@@]4(C)[C@]3(C)CC[C@H]2C1(C)C`, for which, in data set [1], the selectivity ratio came to 9.3. For the same compound, the IC50 with H9 cells (Homo sapiens) (setting [4]) is 14.2 µg/mL (≈ 23.7 µM).

As to `CC1(C)CC[C@]2(C(=O)O)CC[C@]3(C)C(=CC[C@@H]4[C@@]5(C)CC[C@H](OC(=O)CCCC(=O)O)C(C)(C)[C@@H]5CC[C@]43C)[C@@H]2C1`, the selectivity ratio in data set [1] is 2.1. For the same compound, the IC50 with H9 cells (Homo sapiens) (setting [4]) was found to be 14.6 µg/mL (≈ 25.6 µM).

As to `CC1(C)CC[C@]2(C(=O)O)CC[C@]3(C)C(=CC[C@@H]4[C@@]5(C)CC[C@H](OC(=O)CC6(CC(=O)O)CCCC6)C(C)(C)[C@@H]5CC[C@]43C)[C@@H]2C1`, the selectivity ratio in data set [1] turned out to be 3.9. Moreover, the IC50 with H9 cells (Homo sapiens) (setting [4]) came out at 4.7 µg/mL (≈ 7.52 µM).

With `CC[C@@](C)(CC(=O)O)CC(=O)O[C@H]1CC[C@]2(C)[C@H]3CC=C4[C@@H]5CC(C)(C)CC[C@]5(C(=O)O)CC[C@@]4(C)[C@]3(C)CC[C@H]2C1(C)C`, the selectivity ratio in data set [1] was 4.1. Also, the IC50 in the data set on H9 cells (Homo sapiens) (setting [4]) came to 4.4 µg/mL (≈ 7.18 µM). In data set [2], the EC50 is 1.1 µg/mL (≈ 1.79 µM).

As for `C[C@@H]1CC[C@]2(C(=O)O)CC[C@]3(C)C(=CC[C@@H]4[C@@]5(C)[C@H](O)C(=O)[C@H](O)C(C)(C)[C@@H]5CC[C@]43C)[C@@H]2[C@]1(C)O`, the IC50 in the data set with H9 cells (Homo sapiens) (setting [4]) came to 40 µg/mL (≈ 79.6 µM). Moreover, the Activity entry in data set [3] is “Not Active”.

For the compound `C[C@@H]1CC[C@]2(C(=O)O)CC[C@]3(C)C(=CC[C@@H]4[C@@]5(C)CC(=O)[C@H](O)C(C)(C)[C@@H]5CC[C@]43C)[C@@H]2[C@]1(C)O`, the selectivity ratio in data set [1] turned out to be 2. Also, the IC50 in the data set with H9 cells (Homo sapiens) (setting [4]) was 40 µg/mL (≈ 82.2 µM). The same compound gave an EC50 in data set [2] of 20 µg/mL (≈ 41.1 µM).

In the case of `CC1(C)CC[C@]2(C(=O)[O-])CC[C@]3(C)C(=CC[C@@H]4[C@@]5(C)CC[C@H](O)C(C)(C)[C@@H]5CC[C@]43C)[C@@H]2C1.[K+]`, the “Ratio IC50/EC50” value in data set [1] (h9) was 68.6. Moreover, the IC50 in the data set with H9 cells (Homo sapiens) (setting [4]) was 34.3 µg/mL. In addition, the EC50 in data set [2] was found to be 0.5 µg/mL.

For `CC1(C)CC[C@]2(C(=O)O)CC[C@]3(CO)C(=CC[C@@H]4[C@@]5(C)CC[C@H](O)C(C)(C)[C@@H]5CC[C@]43C)[C@@H]2C1`, the selectivity ratio in data set [1] was 5.7. Further, the IC50 with H9 cells (Homo sapiens) (setting [4]) is 25 µg/mL (≈ 52.9 µM). Also, the midpoint of the response in data set [2], the EC50, lay at 4.4 µg/mL (≈ 9.31 µM).

For the compound `CC1(C)CC[C@]2(C(=O)O)CC[C@]3(C)C(=CC[C@@H]4[C@@]5(C)CC[C@H](OC(=O)COCC(=O)O)C(C)(C)[C@@H]5CC[C@]43C)[C@@H]2C1`, in the data set on H9 cells (Homo sapiens) (setting [4]), the IC50 worked out at 22.1 µg/mL (≈ 38.6 µM). Further, the Activity result in data set [3] is reported as “Not Active”.

Consider `CC1(C)CC[C@]2(C(=O)O)CC[C@]3(C)C(=CC[C@@H]4[C@@]5(C)CC[C@H](OC(=O)C(C)(C)CC(=O)O)C(C)(C)[C@@H]5CC[C@]43C)[C@@H]2C1`, for which, in the data set on H9 cells (Homo sapiens) (setting [4]), the IC50 was determined as 9.7 µg/mL (≈ 16.6 µM). The Activity entry in data set [3] was “Not Active”.

Regarding `C[C@@H](CC(=O)O)CC(=O)O[C@H]1CC[C@]2(C)[C@H]3CC=C4[C@@H]5CC(C)(C)CC[C@]5(C(=O)O)CC[C@@]4(C)[C@]3(C)CC[C@H]2C1(C)C`, the selectivity ratio in data set [1] is 3.3. Besides, in the data set with H9 cells (Homo sapiens) (setting [4]), the IC50 was 27.5 µg/mL (≈ 47 µM). This compound returned an EC50 in data set [2] of 8.3 µg/mL (≈ 14.2 µM).

In the case of `C[C@@H]1CC[C@]2(C(=O)O)CC[C@]3(C)C(=CC[C@@H]4[C@@]5(C)[C@H](O)[C@@H](O)[C@@H](O)C(C)(C)[C@@H]5CC[C@]43C)[C@@H]2[C@]1(C)O`, the selectivity ratio in data set [1] was greater than 2.9. Also, in the data set with H9 cells (Homo sapiens) (setting [4]), the IC50 is greater than 100 µg/mL. In data set [2], this compound registered an EC50 of 35 µg/mL (≈ 69.3 µM).

For `C[C@@H]1CC[C@]2(C(=O)O)CC[C@]3(C)C(=CC[C@@H]4[C@@]5(C)[C@H](O)[C@H](O)[C@H](O)C(C)(C)[C@@H]5CC[C@]43C)[C@@H]2[C@]1(C)O`, the IC50 in the data set on H9 cells (Homo sapiens) (setting [4]) was greater than 20 µg/mL. For the same compound, the Activity result in data set [3] was “Not Active”.

In the data set on H9 cells (Homo sapiens) (h9), `CC1(C)CC[C@]2(C(=O)O)CC[C@]3(C)C(=CC[C@@H]4[C@@]5(C)C[C@@H](O)[C@H](O)[C@@](C)(CO)[C@@H]5CC[C@]43C)[C@@H]2C1` (stereo in doubt; 2) [ARJUNOLIC ACID] came in with an IC50 of 8 µg/mL (≈ 16.4 µM).

For the compound `CC1(C)CC[C@]2(C(=O)O)CC[C@]3(C)C(=CC[C@@H]4[C@@]5(C)C[C@@H](O)[C@H](O)[C@@](C)(CO)[C@@H]5CC[C@]43C)[C@@H]2C1` (stereo in doubt; 3) [ARJUNOLIC ACID], in the data set on H9 cells (Homo sapiens) (h9), the IC50 stood at 36 µg/mL (≈ 73.7 µM). Further, the EC50 in data set [2] was determined as 15 µg/mL (≈ 30.7 µM).

Take `C=C(C)[C@@H]1CC[C@]2(C(=O)O)CC[C@]3(C)[C@H](CC[C@@H]4[C@@]5(C)C[C@@H](O)[C@H](O)C(C)(C)[C@@H]5CC[C@]43C)[C@@H]12` [ALPHITOLIC ACID]: in data set [1], the selectivity ratio turned out to be 0.25. Besides, in the data set on H9 cells (Homo sapiens) (setting [4]), the IC50 stood at 4 µg/mL (≈ 8.46 µM). The EC50 in data set [2] is 20 µg/mL (≈ 42.3 µM).

For `C[C@H]1[C@H](C)CC[C@]2(C(=O)O)CC[C@]3(C)C(=CC[C@@H]4[C@@]5(C)C[C@@H](O)[C@H](O)[C@@](C)(CO)[C@@H]5CC[C@]43C)[C@H]12` [ASIATIC ACID], the IC50 in the data set with H9 cells (Homo sapiens) (setting [4]) turned out to be 9 µg/mL (≈ 18.4 µM). Besides, the Activity entry in data set [3] is “Not Active”.

With `C[C@H]1[C@H](C)CC[C@]2(C(=O)O)CC[C@]3(C)C(=CC[C@@H]4[C@@]5(C)C[C@@H](O)[C@H](O)C(C)(C)[C@@H]5CC[C@]43C)[C@H]12` [COROSOLIC ACID], the selectivity ratio in data set [1] stood at 2. The IC50 with H9 cells (Homo sapiens) (setting [4]) was found to be 8 µg/mL (≈ 16.9 µM). In data set [2], this compound showed an EC50 of 4 µg/mL (≈ 8.46 µM).

As for `C[C@@H]1CC[C@]2(C(=O)O)CC[C@]3(C)C(=CC[C@@H]4[C@@]5(C)C[C@@H](O)[C@@H](O)C(C)(C)[C@@H]5CC[C@]43C)[C@@H]2[C@]1(C)O` [EUSCAPHIC ACID], the IC50 with H9 cells (Homo sapiens) (setting [4]) turned out to be 37.5 µg/mL (≈ 76.7 µM). In data set [3], the Activity entry was “Not Active”.

For the compound `CC1(C)CC[C@]2(C(=O)O)CC[C@]3(C)C(=CC[C@@H]4[C@@]5(C)CC[C@H](OC(=O)CCC(=O)O)C(C)(C)[C@@H]5CC[C@]43C)[C@@H]2C1` [OLEANOLIC ACID 3-O-SUCCINATE], the selectivity ratio in data set [1] is 1.1. Moreover, the IC50 with H9 cells (Homo sapiens) (setting [4]) is 6.5 µg/mL (≈ 11.7 µM). This compound also yielded an EC50 in data set [2] of 6.1 µg/mL (≈ 11 µM).

On to `CC1(C)CC[C@]2(C(=O)O)CC[C@]3(C)C(=CC[C@@H]4[C@@]5(C)CC[C@H](O)C(C)(C)[C@@H]5CC[C@]43C)[C@@H]2C1` [OLEANOLIC_ACID], for which the IC50 in the data set on H9 cells (Homo sapiens) (setting [4]) turned out to be 21.8 µg/mL (≈ 47.7 µM).

As to `CC1(C)CC[C@]2(C(=O)O)CC[C@]3(C)C(=CC[C@@H]4[C@@]5(C)CCC(=O)C(C)(C)[C@@H]5CC[C@]43C)[C@@H]2C1` [OLEANONIC ACID], the selectivity ratio in data set [1] was 7.3. Besides, the IC50 with H9 cells (Homo sapiens) (setting [4]) is 0.8 µg/mL (≈ 1.76 µM). Moreover, the EC50 in data set [2] is 0.11 µg/mL (≈ 0.242 µM).

Take `C[C@@H]1CC[C@]2(C(=O)O)CC[C@]3(C)C(=CC[C@@H]4[C@@]5(C)CC[C@H](O)C(C)(C)[C@@H]5CC[C@]43C)[C@@H]2[C@]1(C)O` [POMOLIC ACID]: the selectivity ratio in data set [1] worked out at 16.6. Also, the IC50 with H9 cells (Homo sapiens) (setting [4]) was found to be 23.3 µg/mL (≈ 49.3 µM). A half-maximal effect in data set [2] (EC50) was put at 1.4 µg/mL (≈ 2.96 µM).

Turning to `C[C@@H]1CC[C@]2(C(=O)O)CC[C@]3(C)C(=CC[C@@H]4[C@@]5(C)C[C@@H](O)[C@H](O)C(C)(C)[C@@H]5CC[C@]43C)[C@@H]2[C@]1(C)O` [TOMENTIC ACID], in the data set on H9 cells (Homo sapiens) (setting [4]), the IC50 worked out at 15 µg/mL (≈ 30.7 µM). For the same compound, the Activity result in data set [3] is listed as “Not Active”.

On to `C[C@H]1[C@H](C)CC[C@]2(C(=O)O)CC[C@]3(C)C(=CC[C@@H]4[C@@]5(C)CC[C@H](O)C(C)(C)[C@@H]5CC[C@]43C)[C@H]12` [URSOLIC ACID], for which the selectivity ratio in data set [1] was found to be 3.3. Besides, the IC50 with H9 cells (Homo sapiens) (setting [4]) was found to be 6.5 µg/mL (≈ 14.2 µM). The EC50 in data set [2] is 2 µg/mL (≈ 4.38 µM).

The record behind these values is ChEMBL document CHEMBL1150942, “Anti-AIDS agents. 30. Anti-HIV activity of oleanolic acid, pomolic acid, and structurally related triterpenoids” (J Nat Prod, 1998).
